CHT block – human CHT choline transport inhibition. Q9GZV3. CHT-expressing cells, membrane potential dye, choline response; active compounds read low. B-score at 10 µM. 310,000 compounds, 0.86% hits. AID 488975;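 active = B-score over 3 SD under the library average, and starting fluorescence ratio not unusually high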;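 also: choline stimulus applied at its EC90 after an EC20 pre-addition; B-score computed on integrated fluorescence ratio after choline addition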
CHT allo act – human CHT allosteric activation; Q9GZV3; CHT-expressing cells, membrane potential dye, choline EC20; active compounds read high; LV-AA mutant CHT in HEK293 cells; B-score at 10 µM; 310,000 compounds, 0.49% hits;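 active = initial fluorescence not abnormally high and integrated response B-score, plate-corrected, over 3 SD above library mean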
Pemphigus Ab inh – human desmoglein-3 autoantibody binding inhibition; P32926; DSG3-coupled beads, scFv-anti-DSG3-GFP binding, flow cytometry; active compounds read low; binding (percent of control), % at 10 µM; 310,000 compounds, 0.48% hits; AID 588358;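 active = binding more than 3 SD below its plate's average and above zero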;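 also: hits lower antibody fragment binding to DSG3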
Target sequence (P32926 whole entry, looked up, the tested form may be a part): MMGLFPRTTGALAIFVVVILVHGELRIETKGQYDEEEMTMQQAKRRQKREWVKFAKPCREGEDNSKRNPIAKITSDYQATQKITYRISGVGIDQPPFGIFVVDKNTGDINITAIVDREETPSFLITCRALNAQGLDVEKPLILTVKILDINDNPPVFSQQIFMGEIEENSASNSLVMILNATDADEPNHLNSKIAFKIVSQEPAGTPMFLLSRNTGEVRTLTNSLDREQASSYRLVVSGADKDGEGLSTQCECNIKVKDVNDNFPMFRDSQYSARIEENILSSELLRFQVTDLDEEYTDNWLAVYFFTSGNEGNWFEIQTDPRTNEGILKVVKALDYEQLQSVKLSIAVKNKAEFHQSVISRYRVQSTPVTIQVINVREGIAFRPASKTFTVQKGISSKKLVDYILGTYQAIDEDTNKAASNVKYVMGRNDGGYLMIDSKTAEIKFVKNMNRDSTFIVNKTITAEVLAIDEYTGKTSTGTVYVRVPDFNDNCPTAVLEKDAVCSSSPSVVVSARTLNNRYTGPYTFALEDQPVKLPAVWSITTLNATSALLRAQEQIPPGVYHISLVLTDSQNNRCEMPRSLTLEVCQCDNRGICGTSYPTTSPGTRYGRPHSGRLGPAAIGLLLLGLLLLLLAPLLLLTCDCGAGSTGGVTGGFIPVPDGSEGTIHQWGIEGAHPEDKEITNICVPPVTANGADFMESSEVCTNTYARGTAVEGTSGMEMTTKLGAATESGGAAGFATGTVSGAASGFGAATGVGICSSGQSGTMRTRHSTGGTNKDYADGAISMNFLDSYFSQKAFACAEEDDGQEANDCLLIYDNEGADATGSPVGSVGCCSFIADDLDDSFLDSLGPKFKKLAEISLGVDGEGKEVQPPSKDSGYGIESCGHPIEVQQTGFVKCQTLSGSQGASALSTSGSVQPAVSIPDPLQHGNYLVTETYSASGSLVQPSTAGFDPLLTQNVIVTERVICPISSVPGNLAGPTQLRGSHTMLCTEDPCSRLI
GPR7 antag – blocks human GPR7 receptor signaling | 290,000 compounds, 1.1% hits | P48145 | GPR7-expressing cells, fluorescence antagonist assay | inhibition, % at 4.4 µM; in the data active = inhibition above about 16%, passing the limit was not always enough;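 also: cells stimulated with the agonist NPW; 0% = agonist with vehicle and 100% = vehicle without agonist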
T cell modulator – modulates CD8 T cell binding to vesicles. response (vesicle binding), % at 7 µM. 330,000 compounds, 0.068% hits. AID 2052. 2C CD8+ T cell-vesicle binding, flow cytometry; active compounds read low;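 active = response, share of CD8 T cells binding vesicles, and their 90th percentile fluorescence all below set limits, cut at about 80% in these data, passing the limit was not always enough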;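 also: values below 100% mean blocked vesicle binding to the CD8+ T cells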
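Test system: purified 2C TCR transgenic mouse naive CD8+ T cells. Probe or stimulus: QL9-peptide-loaded Drosophila micro-vesicles bearing Ld, ICAM-1 and B7-1. Incubation: binding step 1.5 h, 37 °C, antibody labelling 20 min, ice. Measured by: flow cytometry of vesicle-bound cells.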
p-CIP stab down – lowers stability of the mouse p/CIP coactivator protein; F442A p/CIP-EGFP cells, EGFP fluorescence, 16 h; decrease of EGFP signal, % at 10 µM; 290,000 compounds, 0.01% hits; Q05BA5; AID 1984;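 active = EGFP signal decrease of at least 30% at 10 µM or well 3 SD below plate mean, unless failing retest; inactive = the rest, including hits failing retest or dose response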
CHT block conf – human CHT inhibition, confirmatory screen; shares compounds with CHT block; CHT-expressing cells, choline membrane potential dye; LV-to-AA substituted CHT, HEK293 cells; CHT activity remaining % of control (active compounds read low), % at 10 µM; 2,400 compounds, 70% hits; AID 493221;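 active = choline transporter activity left, mean of duplicates at 10 µM, below buffer-only control mean minus 3 SD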;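 also: depolarization triggered by choline at its EC90 following an EC20 pre-addition; 0% = hemicholinium-3 full block and 100% = buffer-only control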
HEK293 MPD ctr – CHT inhibitor counter-screen hit in parental HEK293 cells | shares compounds with CHT block | membrane potential dye, choline response; active = decrease or increase beyond buffer ±3SD | membrane potential ratio readout (active if shifted either direction beyond buffer ±3SD; no single direction) at 10 µM | 2,400 compounds, 4% hits | AID 493222;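 also: parental cells lack the transporter so any hit is non-specific; ratio is peak minus trough fluorescence over baseline after EC90 choline challenge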
Starred values were filed as active, the others as inactive; i = inactive; . = no result given. A selection: hits, their analogues and other compounds. The true share with any hit is near 2.3%.

SMILES	CHT block	CHT allo act	Pemphigus Ab inh	GPR7 antag	T cell modulator	p-CIP stab down	CHT block conf	HEK293 MPD ctr
CC1(C)CC(=O)c2cnc(N3CCN(c4ccccc4)CC3)nc2C1	i	i	114.0	8.3	195.9	-4.6	.	.
O=[N+]([O-])c1ccc2nc(-c3ccccc3)[nH]c2c1	i	i	100.3	13.2	247.6	3.9	.	.
C/C(=N\NC1=NCCN1)c1ccc(Cl)cc1	-6.67*	i	112.9	-4.3	207.8	-3.1	52.5%*	i
CNC(=O)c1ccsc1NC(=O)CS(=O)(=O)c1ccc(F)cc1	.	.	93.7	.	.	.	.	.
NS(=O)(=O)c1ccc(N/C=C\C(=O)c2ccc(F)cc2)cc1	i	i	71.4	3.4	132.3	8.0	.	.
Cc1ccc(Cl)cc1N1CCN(C(=O)Cc2c(C(=O)O)[nH]c3ccc(Cl)cc23)CC1	-7.65*	i	22.9*	1.1	233.1	-6.0	55.2%*	i
O=C(NCCCN1CCOCC1)c1ccc2c(=O)n(-c3ccc(F)c(Cl)c3)c(=S)[nH]c2c1	-10.5*	i	.	4.5	346.5	0.1	21.2%*	i
c1cc2c3c(cccc3c1)C(N1CCCCC1)=N2	-6.03*	i	103.0	1.3	144.7	-5.2	65.3%*	4.64*
COc1ccccc1C(=O)OCC(=O)Nc1ccccc1OC(F)F	-7.83*	i	109.1	-1.7	274.4	-2.4	i	i
Cc1ccc([C@H]2C[C@@H](O)[C@H](n3cc(-c4ccc(F)cc4)nn3)CN2Cc2cccs2)cc1	.	.	94.9	.	.	.	.	.
O=C(Nc1cccc([N+](=O)[O-])c1)C(=O)N1CCCCC1	-4.99*	i	101.4	-9.8	i	0.3	i	i
O=C(Nc1cccc(F)c1)Nc1ccnn1C1CCN(C(=O)c2cscn2)CC1	i	i	113.2	-5.8	604.7	-7.9	.	.
Cc1sc(N=Nc2ccc(N(C)C)cc2)[n+]([O-])c1C	.	.	103.9	.	.	.	.	.
CC(C)(C)S(=O)(=O)/C(C#N)=N/Nc1ccc(C#N)cc1	i	i	112.4	2.8	308.9	16.3	55.4%*	i
Cc1ccc(S(=O)(=O)Oc2ccccc2/C=C2\SC(=O)NC2=O)cc1	-5.64*	i	93.1	-2.7	321.4	-19.6	48.6%*	i
O=C(c1cnn2c(C(F)(F)F)cc(-c3cccs3)nc12)N1CCN(Cc2ccccc2)CC1	-5.5*	i	107.9	-9.3	109.4	2.9	56.5%*	i
CN(Cc1ccccc1F)C(=O)c1cccc(NC(=O)CC2SC(N3CCCCC3)=NC2=O)c1 (centres undefined)	.	.	107.2	.	.	.	.	.
CCCN(CC(=O)Nc1ccc(F)c(F)c1F)C(=O)Cc1ccc(OC)c(S(=O)(=O)N2CCOCC2)c1	.	.	108.0	.	.	.	.	.
CC(C)c1nc(C(=O)N2CCc3c([nH]c4ccccc34)C2c2ccccn2)cs1 (centres undefined)	i	i	102.9	-7.9	292.3	0.0	.	.
CCC(CC)c1nnc(NC(=O)c2c(C)nn(Cc3ccccc3Cl)c2C)s1	-5.07*	i	53.4*	24.3	188.3	-9.0	i	i
Cc1ccc(C(=O)OCC(=O)NCc2ccccc2)s1	.	.	96.3	.	.	.	.	.
Cc1cccc2nc(-c3ccco3)c(Nc3ccc4c(c3)OCO4)n12	i	i	84.9	-2.0	367.8	0.3	.	.
Cn1c(N)c(N=O)c(=O)n(C)c1=S	.	.	93.8	.	.	.	.	.
C=CCn1c(SCc2ccccc2C#N)nnc1-c1ccccc1O	-6.34*	i	100.8	-0.3	437.2	-12.0	i	i
COc1ccc(CCC(=O)N2CCN(S(=O)(=O)c3ccc(OC)c([N+](=O)[O-])c3)CC2)cc1	.	.	101.2	.	.	.	.	.
SMILES	CHT block	CHT allo act	Pemphigus Ab inh	GPR7 antag	T cell modulator	p-CIP stab down	CHT block conf	HEK293 MPD ctr
CCCCN1C(=O)C(O)(CC(=O)c2ccco2)c2cc(Br)ccc21 (centres undefined)	-5.64*	i	100.0	-2.3	440.7	-10.2	i	i
C[C@H](CO)N1C[C@H](C)[C@H](CN(C)C(=O)Nc2ccc3c(c2)OCCO3)OCc2cnnn2CCCC1=O	.	.	109.9	.	.	.	.	.
C[C@@H]1CN([C@@H](C)CO)C(=O)c2cccc(NC(=O)Nc3ccccc3)c2O[C@H]1CN(C)C(=O)Nc1cccc2ccccc12	.	.	101.9	.	294.1	.	.	.
CCn1c(SCC(=O)Nc2ccc(OC)cc2)nc2nc3c(cc2c1=O)COC(C)(C)C3	-4.97*	i	93.7	-11.0	236.0	9.6	i	i
CCOC(=O)C1CCCN(c2c(NCCC(C)C)c(=O)c2=O)C1 (centres undefined)	i	i	101.2	-14.7	404.0	-4.7	.	.
CCOC(=O)c1cc(NC(=O)c2ccoc2C)cc(C(=O)OCC)c1	-6.11*	i	101.4	6.5	611.3	-11.8	39.6%*	i
COc1ccc(-c2nnn(CC(=O)N(CCCN3CCOCC3)C(C(=O)NC3CCCC3)c3ccco3)n2)cc1 (centres undefined)	i	i	104.2	-4.0	142.7	2.1	.	.
COCC(=O)NC1CCN(S(=O)(=O)c2cccc(C(C)=O)c2)CC1	-5.14*	i	106.8	-7.9	211.0	11.2	i	i
O=C(O)CCCNc1cc(N2CCC3(CC2)OCCO3)c2noc3c2c1C(=O)c1ccccc1-3	i	i	.	-9.7	494.0	2.1	.	.
Cc1ccccc1C(=O)NNC(=S)NC(=O)COc1ccccc1	-7.99*	i	121.1	9.7	307.5	-7.9	33.3%*	i
Cc1ccc(S(=O)(=O)N2[C@@H](c3ccc(F)cc3)C(C(=O)O)=CC[C@H]2c2ccc(C(C)C)cc2)cc1	-6.31*	i	97.3	.	569.9	.	65.2%*	i
Cc1ccc2c(c1)N(CC(=O)NC1CCC(C)CC1)C(=O)CO2 (centres undefined)	-5.87*	i	.	-5.9	134.2	-4.5	i	i
CCC(C)C(N)C(=O)N1CCCC1C(=O)NC(C(=O)O)C(C)CC (centres undefined)	.	.	101.1	.	.	.	.	.
O=C(CC(c1ccccc1)c1ccccc1)Nc1ccncc1	-5.89*	i	100.0	-12.4	204.2	-4.2	56.2%*	i
CCOC(=O)C(C)Sc1nnc(NC(=O)c2cccc([N+](=O)[O-])c2C)s1 (centres undefined)	-5.16*	i	111.3	-0.3	476.7	-1.4	51.6%*	i
